According to ChEMBL document CHEMBL1255403, “Genetic dissection of azole resistance mechanisms in Candida albicans and their validation in a mouse model of disseminated infection” (2010):
≈ marks a conversion by molar mass, not a printed value.

Assays:
Format in all cases: functional
Candida albicans [1] = experiment: Antibacterial activity against Fluconazole resistant Candida albicans DSY3606 containing tac1delta/delta ERG11-1/ERG11-1 (TAC1-5) genotype by EUCAST standards based broth microdilution method sCandida albicans DSY294
Candida albicans [2] = experiment: […] activity against Fluconazole resistant Candida albicans DSY3608 containing tac1delta/delta ERG11-1/ERG11-1 (TAC1-1) genotype by EUCAST standards based broth microdilution method sCandida albicans DSY294
Candida albicans [3] = experiment: Antibacterial activity against Fluconazole resistant Candida albicans DSY3604 containing tac1delta/delta ERG11-1/ERG11-5 genotype by EUCAST standards based broth microdilution method
In short: (§1)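 Cells grew overnight in YEPD at 30°C and were diluted to 5 × 10^4 cells/ml in RPMI 1640 (MOPS 0.165 M, pH 7, 2% glucose, 1% DMSO). Drug from aqueous stock was 100-fold diluted. Plates ran 24 h at 35°C and were read at 450 nm. MIC was the concentration giving >50% OD decrease versus drug-free control.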

Candida albicans [4] = experiment: Antibacterial activity against azole-susceptible Candida albicans DSY294 by EUCAST standards based broth microdilution method; in short: as §1
Candida albicans [5] = experiment: […] activity against Fluconazole resistant Candida albicans DSY3752 containing (TAC1-5/TAC1-5 ERG11-1/ERG11-1) genotype by EUCAST standards based broth microdilution method sCandida albicans DSY294
Candida albicans [6] = experiment: Antibacterial activity against Fluconazole resistant Candida albicans DSY3706 containing tac1delta/delta ERG11-1/ERG11-1 genotype by EUCAST standards based broth microdilution method; in short: as §1
Candida albicans [7] = experiment: […] activity against Fluconazole resistant Candida albicans DSY296 overexpressing multidrug transporter gene CDR1 and CDR2 and containing ERG11 G464S mutation by EUCAST standards based broth microdilution method relative to wildtype sCandida albicans DSY294
Candida albicans [8] = experiment: […] activity against Fluconazole resistant Candida albicans DSY3706 containing tac1delta/delta ERG11-1/ERG11-1 genotype by EUCAST standards based broth microdilution method sCandida albicans DSY294
Candida albicans [9] = experiment: Antibacterial activity against Fluconazole resistant Candida albicans DSY3606 containing tac1delta/delta ERG11-1/ERG11-1 (TAC1-5) genotype by EUCAST standards based broth microdilution method; in short: as §1
Candida albicans [10] = experiment: Antibacterial activity against Fluconazole resistant Candida albicans DSY296 overexpressing multidrug transporter gene CDR1 and CDR2 and containing ERG11 G464S mutation by EUCAST standards based broth microdilution method; in short: as §1
Candida albicans [11] = experiment: Antibacterial activity against Fluconazole resistant Candida albicans DSY3752 containing (TAC1-5/TAC1-5 ERG11-1/ERG11-1) genotype by EUCAST standards based broth microdilution method; in short: as §1
Candida albicans [12] = experiment: Antibacterial activity against Fluconazole resistant Candida albicans DSY3083 containing tac1delta/delta genotype by EUCAST standards based broth microdilution method; in short: as §1
Candida albicans [13] = experiment: Antibacterial activity against Fluconazole resistant Candida albicans DSY3608 containing tac1delta/delta ERG11-1/ERG11-1 (TAC1-1) genotype by EUCAST standards based broth microdilution method; in short: as §1
Candida albicans [14] = experiment: Antibacterial activity against Fluconazole resistant Candida albicans DSY3083 containing tac1delta/delta genotype by EUCAST standards based broth microdilution method sCandida albicans DSY294
Candida albicans [15] = experiment: Antibacterial activity against Fluconazole resistant Candida albicans DSY3604 containing tac1delta/delta ERG11-1/ERG11-5 genotype by EUCAST standards based broth microdilution method sCandida albicans DSY294
Candida albicans [16] = experiment: (§2) Antibacterial activity against Fluconazole resistant Candida albicans DSY3706 containing tac1delta/delta ERG11-1/ERG11-1 genotype infected in BALB/c mouse assessed as effect on infection outcome score administered intraperitoneally 1 hr post bacterial challenge measured 3 days post infection
In short: (§3)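 Intravenous infection of female BALB/c mice with a strain-specific inoculum. […] ED50 was derived from the 3-day infection outcome score at 72 h.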

Candida albicans [17] = experiment: (§4) Antibacterial activity against Fluconazole resistant Candida albicans DSY296 overexpressing multidrug transporter gene CDR1 and CDR2 and containing ERG11 G464S mutation containing CIp10 to restore URA3 function infected in BALB/c mouse assessed as weight change administered intraperitoneally 1 hr post bacterial challenge measured 3 days post infection
Candida albicans [18] = experiment: as §4, with “effect on infection outcome score” for “weight change”; in short: as §3
Candida albicans [19] = experiment: as §4, with “reduction in kidney microbial burden” for “weight change”
In short: (§5)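 At 72 h the left kidney was homogenised in saline and viable counts taken as log10 CFU/g. ED50 was the dose lowering the mean burden >1.5 log below controls.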

Candida albicans [20] = experiment: (§6) Antibacterial activity against Fluconazole resistant Candida albicans DSY3706 containing tac1delta/delta ERG11-1/ERG11-1 genotype infected in BALB/c mouse assessed as reduction in kidney microbial burden administered intraperitoneally 1 hr post bacterial challenge measured 3 days post infection; in short: as §5
Candida albicans [21] = experiment: as §2, with “DSY3606” for “DSY3706”, “ERG11-1/ERG11-1 (TAC1-5)” for “ERG11-1/ERG11-1”; in short: as §3
Candida albicans [22] = experiment: as §4, with “mouse” for “mouse assessed as weight change”
In short: (§7)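 Female BALB/c mice (18–22 g) infected i.v. with a saline suspension of NGY-grown yeast. The challenge inoculum was strain-specific, set by pilot dose-finding. […] Endpoint at 72 h. Median of ED50s from kidney burden, weight change and outcome score.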

Candida albicans [23] = experiment: Antibacterial activity against Fluconazole resistant Candida albicans DSY3083 containing tac1delta/delta genotype containing CIp10 to restore URA3 function infected in BALB/c mouse administered intraperitoneally 1 hr post bacterial challenge measured 3 days post infection; in short: as §7
Candida albicans [24] = experiment: (§8) Antibacterial activity against Fluconazole resistant Candida albicans DSY3083 containing tac1delta/delta genotype containing CIp10 to restore URA3 function infected in BALB/c mouse assessed as weight change administered intraperitoneally 1 hr post bacterial challenge measured 3 days post infection
Candida albicans [25] = experiment: Antibacterial activity against azole-susceptible Candida albicans DSY294 containing CIp10 to restore URA3 function infected in BALB/c mouse administered intraperitoneally 1 hr post bacterial challenge measured 3 days post infection; in short: as §7
Candida albicans [26] = experiment: […] activity against Fluconazole resistant Candida albicans DSY3606 containing tac1delta/delta ERG11-1/ERG11-1 (TAC1-5) genotype infected in BALB/c mouse assessed as weight change administered intraperitoneally 1 hr post […] measured 3 days post infection
Candida albicans [27] = experiment: as §6, with “DSY3606” for “DSY3706”, “ERG11-1/ERG11-1 (TAC1-5)” for “ERG11-1/ERG11-1”; in short: as §5
Candida albicans [28] = experiment: Antibacterial activity against azole-susceptible Candida albicans DSY294 containing CIp10 to restore URA3 function infected in BALB/c mouse assessed as weight change administered intraperitoneally 1 hr post bacterial challenge measured 3 days post infection
In short: (§9)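 Female BALB/c mice (18 to 22 g) infected i.v. with saline suspension of C. albicans grown overnight in NGY medium. […] Percentage body weight change over 3 days; ED50 = dose reducing mean weight change below 50% of controls.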

Candida albicans [29] = experiment: Antibacterial activity against Fluconazole resistant Candida albicans DSY3606 containing tac1delta/delta ERG11-1/ERG11-1 (TAC1-5) genotype infected in BALB/c mouse administered intraperitoneally 1 hr post bacterial challenge measured 3 days post infection; in short: as §7
Candida albicans [30] = experiment: as §8, with “effect on infection outcome score” for “weight change”; in short: as §3
Candida albicans [31] = experiment: Antibacterial activity against azole-susceptible Candida albicans DSY294 containing CIp10 to restore URA3 function infected in BALB/c mouse assessed as reduction in kidney microbial burden administered intraperitoneally 1 hr post bacterial challenge measured 3 days post infection; in short: as §5
Candida albicans [32] = experiment: Antibacterial activity against Fluconazole resistant Candida albicans DSY3706 containing tac1delta/delta ERG11-1/ERG11-1 genotype infected in BALB/c mouse assessed as weight change administered intraperitoneally 1 hr post bacterial challenge measured 3 days post infection; in short: as §9
Candida albicans [33] = experiment: Antibacterial activity against Fluconazole resistant Candida albicans DSY3706 containing tac1delta/delta ERG11-1/ERG11-1 genotype infected in BALB/c mouse administered intraperitoneally 1 hr post bacterial challenge measured 3 days post infection; in short: as §7
Candida albicans [34] = experiment: as §8, with “reduction in kidney microbial burden” for “weight change”; in short: as §5
Candida albicans [35] = experiment: Antibacterial activity against azole-susceptible Candida albicans DSY294 containing CIp10 to restore URA3 function infected in BALB/c mouse assessed as effect on infection outcome score administered intraperitoneally 1 hr post bacterial challenge measured 3 days post infection; in short: as §3

Structure (SMILES) | fold change (FC) (Candida albicans [1]) | fold change (FC) (Candida albicans [2]) | MIC (Candida albicans [3]) [µg/mL] | MIC (Candida albicans [4]) [µg/mL] | fold change (FC) (Candida albicans [5]) | MIC (Candida albicans [6]) [µg/mL] | fold change (FC) (Candida albicans [7]) | fold change (FC) (Candida albicans [8]) | MIC (Candida albicans [9]) [µg/mL] | MIC (Candida albicans [10]) [µg/mL] | MIC (Candida albicans [11]) [µg/mL] | MIC (Candida albicans [12]) [µg/mL] | MIC (Candida albicans [13]) [µg/mL] | fold change (FC) (Candida albicans [14]) | fold change (FC) (Candida albicans [15]) | also measured
C[C@@H](c1ncncc1F)[C@](O)(Cn1cncn1)c1ccc(F)cc1F [VORICONAZOLE] | 16 | 1 | 0.0625 (≈ 0.179 µM) | 0.0078 (≈ 0.0223 µM) | 16 | 0.0078 (≈ 0.0223 µM) | 256 | 1 | 0.125 (≈ 0.358 µM) | 2 (≈ 5.73 µM) | 0.125 (≈ 0.358 µM) | 0.125 (≈ 0.358 µM) | 0.0078 (≈ 0.0223 µM) | 16 | 8 | 
OC(Cn1cncn1)(Cn1cncn1)c1ccc(F)cc1F [FLUCONAZOLE] | 16 | 1 | 2 (≈ 6.53 µM) | 0.25 (≈ 0.816 µM) | 16 | 0.25 (≈ 0.816 µM) |  | 1 | 4 (≈ 13.1 µM) | 64 (≈ 209 µM) | 4 (≈ 13.1 µM) | 4 (≈ 13.1 µM) | 0.25 (≈ 0.816 µM) | 16 | 8 | MIC (Candida albicans [16]): 3.5 µg/mL (≈ 11.4 µM); MIC (Candida albicans [17]): 120 µg/mL (≈ 392 µM); MIC (Candida albicans [18]): 200 µg/mL (≈ 653 µM); MIC (Candida albicans [19]): > 200 µg/mL; MIC (Candida albicans [20]): 3.5 µg/mL; MIC (Candida albicans [21]): 120 µg/mL (≈ 392 µM); MIC (Candida albicans [22]): 200 µg/mL (≈ 653 µM); MIC (Candida albicans [23]): 10 µg/mL (≈ 32.7 µM); MIC (Candida albicans [24]): 10 µg/mL (≈ 32.7 µM); MIC (Candida albicans [25]): 3.5 µg/mL (≈ 11.4 µM); MIC (Candida albicans [26]): 120 µg/mL (≈ 392 µM); MIC (Candida albicans [27]): 120 µg/mL; MIC (Candida albicans [28]): 1 µg/mL (≈ 3.27 µM); MIC (Candida albicans [29]): 120 µg/mL (≈ 392 µM); MIC (Candida albicans [30]): 10 µg/mL (≈ 32.7 µM); MIC (Candida albicans [31]): 10 µg/mL; MIC (Candida albicans [32]): 1 µg/mL (≈ 3.27 µM); MIC (Candida albicans [33]): 3.5 µg/mL (≈ 11.4 µM); MIC (Candida albicans [34]): 10 µg/mL; MIC (Candida albicans [35]): 3.5 µg/mL (≈ 11.4 µM)
CC[C@@H]([C@H](C)O)n1ncn(-c2ccc(N3CCN(c4ccc(OC[C@@H]5CO[C@@](Cn6cncn6)(c6ccc(F)cc6F)C5)cc4)CC3)cc2)c1=O [POSACONAZOLE] | 8 | 1 | 0.031 (≈ 0.0442 µM) | 0.0312 (≈ 0.0445 µM) | 8 | 0.031 (≈ 0.0442 µM) | 8 | 1 | 0.25 (≈ 0.357 µM) | 0.25 (≈ 0.357 µM) | 0.25 (≈ 0.357 µM) | 0.031 (≈ 0.0442 µM) | 0.031 (≈ 0.0442 µM) | 1 | 1 | 
CCC(C)n1ncn(-c2ccc(N3CCN(c4ccc(OCC5COC(Cn6cncn6)(c6ccc(Cl)cc6Cl)O5)cc4)CC3)cc2)c1=O (centres undefined) [ITRACONAZOLE] | 8 | 2 | 0.031 (≈ 0.0439 µM) | 0.0156 (≈ 0.0221 µM) | 16 | 0.0156 (≈ 0.0221 µM) | 16 | 1 | 0.125 (≈ 0.177 µM) | 0.25 (≈ 0.354 µM) | 0.25 (≈ 0.354 µM) | 0.031 (≈ 0.0439 µM) | 0.031 (≈ 0.0439 µM) | 2 | 2 | 
